Reference: ChEMBL document CHEMBL1821702, “8,8-Dimethyldihydroberberine with improved bioavailability and oral efficacy on obese and diabetic mouse models” (Bioorg Med Chem, 2010)
Each block holds one molecule with its values, some of them ahead of it. Activity calls are given as the source filed them. The calls are words filed in the database; no cut-off is given here.

How the values were obtained:
Rattus norvegicus [1] = species on record: Rattus norvegicus; assay: Induction of AMPK phosphorylation in 2 hrs serum starved rat differentiated L6 myotubes after 1 hr
In short: (§1)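 Fully differentiated L6 myotubes were serum-starved 2 h, then treated 1 h across a dose series. Phospho-AMPK (Thr172) and phospho-ACC (Ser79) were detected by Western blot. Three independent experiments.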

Rattus norvegicus [2] = species on record: Rattus norvegicus; assay: Induction of AMPK-dependent ACC phosphorylation in 2 hrs serum starved rat differentiated L6 myotubes after 1 hr; in short: as §1
L6 [3] = assay: Cytotoxicity against rat L6 cells upto 10 uM after 24 hrs by MTT assay; assay type: cell-based; details: l6, 24 h
In short: (§2)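 Differentiated L6 myoblasts were exposed to a concentration range of compounds for 24 h at 37 °C. MTT (5 mg/mL) was added for 3 h, formazan was dissolved in DMSO, and absorbance was read at 550 nm against 690 nm reference. Mean of three independent experiments ± SE.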

L6 [4] = assay: Cytotoxicity against rat L6 cells upto 40 uM after 24 hrs by MTT assay; assay type: cell-based; details: l6, 24 h; in short: as §2
L6 [5] = assay: Increase in glucose uptake in rat differentiated L6 myotubes after 1 hr relative to untreated control; assay type: functional
In short: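 Fully differentiated L6 myotubes were serum-starved 2 h, then treated with compound for 15 min to 2 h (dose series at 1 h). Glucose uptake was measured relative to DMSO control. Mean of three independent experiments ± SE.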

[6] = Stability in acidic buffer at pH 2 after 6 hrs by HPLC; assay type: physicochemical; details: acidic buffer, pH 2
In short: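 A 0.5 mg/mL solution in acetonitrile was adjusted to pH 2 with H3PO4 and analyzed over 6 h by HPLC. Conditions: C18 column at 25 °C, 58% acetonitrile in 0.05 mol/L KH2PO4/0.005 mol/L SDS, 1 mL/min, detection at 320 nm.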

[7] = Aqueous solubility of compound in distilled water; assay type: physicochemical
In short: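 Excess solid was suspended in distilled water and stirred 24 h at 25 ± 0.5 °C. The suspension was filtered, and dissolved concentration was measured by HPLC.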

[8] = Oral bioavailability in 12 hrs fasting Sprague-Dawley rat at 20 mg/kg; assay type: ADME, organism-based; details: in vivo
Mus musculus [9] = assay: Antidiabetic activity in C57BLKS/J-db/db mouse assessed as alleviation of glucose tolerance at 50 mg/kg/day, po for 3 weeks by intraperitoneal glucose tolerance test; assay type: functional, organism-based
In short: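 Male and female C57BLKS/J-db/db mice, randomized at 6 weeks of age by body weight and fed glucose, were gavaged once daily in vehicle (0.5% microcrystalline cellulose, 1.6% lactose). For ipGTT, D-glucose was given at 2 g/kg ip, and blood glucose was read by glucometer at 0, 15, 30, 60, 90 and 120 min.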

Mus musculus [10] = assay: Antidiabetic activity in C57BLKS/J-db/db mouse assessed as decrease in fed blood glucose level at 50 mg/kg/day, po for 3 weeks; assay type: functional; parameters: scale not given: the % may be the effect or the level left
Mus musculus [11] = assay: Antidiabetic activity in C57BLKS/J-db/db mouse assessed as decrease in fed blood glucose level at 50 mg/kg/day, po for 4 weeks; assay type: functional; parameters: scale not given: the % may be the effect or the level left
Mus musculus [12] = assay: Antidiabetic activity in C57BLKS/J-db/db mouse assessed as reduction of fasting blood glucose level at 50 mg/kg/day, po for 3 weeks; assay type: functional; parameters: scale not given: the % may be the effect or the level left
Mus musculus [13] = assay: Antiobese activity in C57BLKS/J-db/db mouse assessed as decrease in plasma triglyceride level at 50 mg/kg/day, po […]; assay type: functional
In short: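 db/db mice were gavaged once daily in 0.5% microcrystalline cellulose/1.6% lactose vehicle for 6 weeks and killed after the final dose. Plasma triglycerides were measured with a colorimetric triglyceride assay kit.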

Mus musculus [14] = assay: Toxicity in C57BLKS/J-db/db mouse assessed as change in body weight at 50 mg/kg/day, po for 6 weeks; assay type: organism-based; parameters: route oral; details: in vivo, 1008 h
In short: (§3)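 db/db mice (half male, half female) were dosed by oral gavage daily for 6 weeks in 0.5% microcrystalline cellulose/1.6% lactose vehicle. Body weight and food intake were recorded daily. Mice were killed after the final dose, and liver and fat depots were weighed and expressed relative to body weight.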

Mus musculus [15] = assay: Toxicity in C57BLKS/J-db/db mouse assessed as change in food intake at 50 mg/kg/day, po for 6 weeks; assay type: organism-based; parameters: route oral; details: in vivo, 1008 h; in short: as §3
Mus musculus [16] = assay: Toxicity in C57BLKS/J-db/db mouse assessed as reduction in liver weight at 50 mg/kg/day, po for 6 weeks; assay type: organism-based; parameters: route oral; scale not given: the % may be the effect or the level left; details: in vivo, 1008 h; in short: as §3
Mus musculus [17] = assay: Antidiabetic activity in C57BLKS/J-db/db mouse assessed as decrease in area under curve at 50 mg/kg/day, po for 4 weeks by insulin tolerance test; assay type: functional; parameters: scale not given: the % may be the effect or the level left
Mus musculus [18] = assay: Toxicity in C57BLKS/J-db/db mouse assessed as increase in subcutaneous fat at 50 mg/kg/day, po for 6 weeks; assay type: organism-based; parameters: route oral; details: in vivo, 1008 h; in short: as §3

- Activity (Rattus norvegicus [1]): Dose-dependent effect
- Activity (Rattus norvegicus [2]): Dose-dependent effect
Structure (SMILES): CCC1(CC)c2c(ccc(OC)c2OC)CC2=[N+]1CCc1cc3c(cc12)OCO3.[Cl-] [8,8-Diethyldihydroberberine]
- Activity (L6 [3]): Toxic

Structure (SMILES): CCCC1(CCC)c2c(ccc(OC)c2OC)CC2=[N+]1CCc1cc3c(cc12)OCO3.[Cl-] [8,8-Dipropyldihydroberberine]
- Activity (L6 [4]): Non-toxic
- Activity (L6 [5]): 62%

- decrease in content after 6 h at 6 h [6]: 17%
- solubility [7]: < 1000 µg/mL
- bioavailability [8]: 2.65%
Structure (SMILES): COc1ccc2c(c1OC)CN1CCc3cc4c(cc3C1=C2)OCO4 [DIHYDROBERBERINE]
- Activity (Mus musculus [9]): inactive
- Activity (Mus musculus [10]): 25%
- Activity (Mus musculus [11]): 18%
- Activity (Mus musculus [12]): 17%
- Activity (Mus musculus [13]): inactive
- Activity (Mus musculus [14]): Non-toxic
- Activity (Mus musculus [15]): Non-toxic
- Activity (Mus musculus [16]): 11%
- Activity (Mus musculus [17]): 12%
- Activity (Mus musculus [18]): 14%
